Experiments:
[1] = Cytotoxicity against human PBMC after 7 days by XTT assay; type: cell-based; conditions: PBMC (peripheral blood mononuclear cells)
Summary of the method: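 Confluent PBMCs were exposed to a range of compound concentrations for 7 days, and viability was then read by XTT. CC50 is the concentration giving 50% cytotoxicity relative to untreated controls. Mean ± SD of three independent experiments.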

[2] = tested on: Human immunodeficiency virus 1; assay: Antiviral activity against R5-tropic Human immunodeficiency virus 1 Ba-L subtype B infected in human PBMC assessed as inhibition of viral replication after 7 days by ELISA; type: functional, organism-based; conditions: 168 h
Summary of the method: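 Phytohemagglutinin-stimulated PBMCs (2–3 days), then kept in medium with recombinant human IL-2, infected with HIV-1 Ba-L (R5-tropic, subtype B) and treated with a range of concentrations (µM). After 7 days, p24 antigen in culture supernatants was measured by capture ELISA. EC50 is the concentration reducing replication 50% versus infected controls. Mean ± SD of three independent experiments. AZT positive control.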

[3] = Selectivity ratio of CC50 for human PBMC to EC50 for R5-tropic Human immunodeficiency virus 1 Ba-L subtype B
Summary of the method: (§1)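 Selectivity index is calculated as CC50 (XTT viability in PBMCs, 7 days) divided by EC50 (p24 ELISA, HIV-1 Ba-L-infected PBMCs, 7 days).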

[4] = molecular target: Human immunodeficiency virus type 1 reverse transcriptase (Human immunodeficiency virus 1, UniProt Q72547); assay: Inhibition of Human immunodeficiency virus 1 reverse transcriptase
[5] = tested on: Human immunodeficiency virus 1; assay: Antiviral activity against Human immunodeficiency virus 1 infected in human PBMC assessed as inhibition of viral replication; type: functional, organism-based
Summary of the method: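 Human PBMCs stimulated with phytohemagglutinin for 2–3 days, then kept in medium with recombinant human IL-2. Cells infected with HIV-1 Ba-L (R5-tropic, subtype B) and exposed to a range of compound concentrations for seven days. Supernatant p24 antigen measured by capture ELISA. EC50 is the concentration giving 50% less replication than infected controls. Mean ± SD of three independent experiments.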

[6] = tested on: Human immunodeficiency virus 1; assay: Antiviral activity against Human immunodeficiency virus 1 Ba-L infected in macrophages assessed as inhibition of viral replication; type: functional, organism-based
[7] = Selectivity ratio of CC50 for human PBMC to EC50 for Human immunodeficiency virus 1 Ba-L; summary of the method: as §1

| SMILES | CC50 at 168 h [1] [µM] | EC50 [2] [µM] | Ratio CC50/EC50 [3] | Ki [4] [µM] | EC50 [5] [µM] | EC50 [6] [µM] | Ratio CC50/EC50 [7] |
| --- | --- | --- | --- | --- | --- | --- | --- |
| CCOC(=O)c1cn(CP(=O)(OC(C)C)OC(C)C)c2ccccc2c1=O | 2310 | 7.3 | 316.4 | – | – | – | – |
| CCOC(=O)c1cn(CP(=O)(OC(C)C)OC(C)C)c2ccc(C)cc2c1=O | 1320 | 21.3 | 61.3 | – | – | – | – |
| CCOC(=O)c1cn(CP(=O)(OC(C)C)OC(C)C)c2cc(F)ccc2c1=O | 2940 | 0.2 | 14675 | – | – | – | – |
| CCOC(=O)c1cn(CP(=O)(OC(C)C)OC(C)C)c2ccc([N+](=O)[O-])cc2c1=O | 931 | 38 | – | – | – | – | – |
| CCOC(=O)c1cn(CP(=O)(OC(C)C)OC(C)C)c2cc(Br)ccc2c1=O | 731 | 61.2 | 11.9 | – | – | – | – |
| CCOC(=O)c1cn(CP(=O)(OC(C)C)OC(C)C)c2ccc(F)cc2c1=O | 2500 | 0.4 | 6240 | – | – | – | – |
| O=C(O)c1cn([C@@H]2O[C@H](CO)[C@@H](O)[C@H]2O)c2ccc(Cl)cc2c1=O | – | – | – | 0.5 | 1.5 | 4.9 | 1134 |
| CCOC(=O)c1cn(CP(=O)(OC(C)C)OC(C)C)c2ccc(Cl)cc2c1=O | 1240 | 8.1 | 152.4 | – | – | – | – |
| CCOC(=O)c1cn(CP(=O)(OC(C)C)OC(C)C)c2cc([N+](=O)[O-])ccc2c1=O | 812 | 22 | 36.9 | – | – | – | – |
| CCOC(=O)c1cn(CP(=O)(OC(C)C)OC(C)C)c2cc(C)ccc2c1=O | 1120 | 9 | 123.9 | – | – | – | – |
| Cc1cn([C@H]2C[C@H](N=[N+]=[N-])[C@@H](CO)O2)c(=O)[nH]c1=O [ZIDOVUDINE] | 128 | 0.16 | – | – | – | – | – |
| CCOC(=O)c1cn(CP(=O)(OC(C)C)OC(C)C)c2ccc(Br)cc2c1=O | 802 | 56 | 14.3 | – | – | – | – |
| CCOC(=O)c1cn(CP(=O)(OC(C)C)OC(C)C)c2cc(Cl)ccc2c1=O | 828 | 21 | 39.4 | – | – | – | – |

Reference: ChEMBL document CHEMBL2057117, “Oxoquinoline acyclonucleoside phosphonate analogues as a new class of specific inhibitors of human immunodeficiency virus type 1” (Bioorg Med Chem Lett, 2012)
